This is a sample that favours compounds with a hit; in the whole collection about 2.1% have one here.
Scp-1 inhibitor – inhibitors of human Scp-1 phosphatase; Q9GZU7; Recombinant Scp1, phosphopeptide, malachite green phosphate absorbance; inhibition, % at 20 µM; 0.88% of 340,000 active; AID 493091;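 active = inhibition above about 50% at 20 µM, limit read from the data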;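 also: plate controls were DMSO wells with enzyme for no effect and wells lacking enzyme for full effect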
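Material – SCP-1 phosphatase catalytic domain, residues 76-261 · Buffer or medium – Acidic Tris acetate buffer with magnesium and detergent · Also added – Phospho 17-mer peptide substrate · Compound – single 20 µM dose, 1% DMSO · Times – 45 min room-temperature reaction, 5 min colour, 30 min stabiliser · Technique – Phosphate-binding colour reagent, absorbance read at 630 nm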
DNMT1 inh – inhibitors of human DNMT1. DNMT1 molecular beacon, Hinp1I cleavage, fluorescence. P26358. inhibition (reported as % activation of signal), % at 10 µM. 0.83% of 360,000 active; in the data active = inhibition above about 50%
Target sequence (P26358 504-1616 limits assumed): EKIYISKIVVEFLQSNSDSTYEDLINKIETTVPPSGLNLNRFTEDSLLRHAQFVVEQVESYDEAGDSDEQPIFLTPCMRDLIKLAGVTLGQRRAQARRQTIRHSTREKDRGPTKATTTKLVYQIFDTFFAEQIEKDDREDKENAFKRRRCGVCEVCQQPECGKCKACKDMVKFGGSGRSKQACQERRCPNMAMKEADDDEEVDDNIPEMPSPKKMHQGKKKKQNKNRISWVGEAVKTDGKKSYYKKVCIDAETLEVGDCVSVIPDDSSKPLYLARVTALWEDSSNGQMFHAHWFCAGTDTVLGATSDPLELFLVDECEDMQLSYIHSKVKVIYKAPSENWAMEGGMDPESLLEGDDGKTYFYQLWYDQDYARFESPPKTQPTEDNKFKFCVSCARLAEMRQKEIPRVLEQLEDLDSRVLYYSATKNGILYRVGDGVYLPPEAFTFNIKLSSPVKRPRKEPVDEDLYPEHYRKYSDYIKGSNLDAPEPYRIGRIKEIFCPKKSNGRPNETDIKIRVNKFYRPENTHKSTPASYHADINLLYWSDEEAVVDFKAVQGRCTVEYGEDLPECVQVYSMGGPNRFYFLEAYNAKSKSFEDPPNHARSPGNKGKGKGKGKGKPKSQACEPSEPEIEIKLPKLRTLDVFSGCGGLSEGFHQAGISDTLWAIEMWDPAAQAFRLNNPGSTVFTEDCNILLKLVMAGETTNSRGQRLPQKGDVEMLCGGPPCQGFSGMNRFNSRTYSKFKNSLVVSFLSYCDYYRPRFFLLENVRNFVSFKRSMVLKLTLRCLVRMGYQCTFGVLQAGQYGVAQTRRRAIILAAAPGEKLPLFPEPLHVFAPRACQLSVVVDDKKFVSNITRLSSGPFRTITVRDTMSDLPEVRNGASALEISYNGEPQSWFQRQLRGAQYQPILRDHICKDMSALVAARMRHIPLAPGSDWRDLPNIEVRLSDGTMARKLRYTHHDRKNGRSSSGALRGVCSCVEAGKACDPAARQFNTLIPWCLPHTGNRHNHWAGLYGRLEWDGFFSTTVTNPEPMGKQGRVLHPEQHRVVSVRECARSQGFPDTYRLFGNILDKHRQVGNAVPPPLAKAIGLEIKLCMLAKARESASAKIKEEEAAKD
LMPTP inh – blocks human LMPTP phosphatase. AID 651560. inhibition, % at 20 µM. recombinant LMPTP-A, OMFP fluorogenic substrate, fluorescence intensity. 0.22% of 360,000 active;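 active = compounds that cut the enzyme signal by at least half of the control window in the single-dose screen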;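 also: plate controls were DMSO wells with enzyme plus substrate for no effect and substrate without enzyme for full effect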
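Assay system: LMPTP-A enzyme. Input: 0.625 nM LMPTP-A final. Probe or stimulus: 400 µM OMFP. Compound dosing: single 20 µM dose. Schedule: 50 min dark incubation at room temperature. Detection: fluorescence intensity of OMFP turnover product. Read-out: percent inhibition versus substrate-only and uninhibited controls. Benchmarks: no-enzyme low control, uninhibited high control.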
SUMO1-SIM PPI – modulators of human SUMO1-mediated protein-protein interactions | SUMO1 binding to a labelled peptide, TR-FRET, 1 h | inhibition, % at 20 µM | 0.33% of 360,000 active | AID 602429; in the data active = inhibition above about 37%
STEP block – inhibitors of human striatal-enriched phosphatase STEP | P54829 | 0.25% of 360,000 active | inhibition, % at 20 µM | recombinant STEP, OMFP fluorogenic substrate, fluorescence;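 active = inhibition at 20 µM, scaled per plate between control wells, above about 37%, limit read from the data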;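 also: 0% = DMSO with enzyme and substrate and 100% = substrate only without enzyme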
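Assay system: isolated STEP enzyme. Buffer or medium: pH 6.0 Bis-Tris with DTT and Tween 20. Also added: fluorogenic phosphatase substrate OMFP at 25 µM final. Dosing: 20 µM, 1% DMSO. Timing: 20 min reaction, room temperature, in the dark. Measured by: fluorescence intensity, excitation 480 nm, emission 540 nm. Evaluation: normalized % inhibition.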
GRK2 inh – blocks RNA aptamer binding to human GRK2. P25098. bead flow cytometry, FAM-aptamer displacement from GRK2. inhibition of aptamer binding, % at 10 µM. 0.59% of 330,000 active. AID 488847;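 active = inhibition of aptamer binding above 40%, roughly 3 SD of noise, on plates passing a quality check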;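 also: median bead fluorescence of bound FAM aptamer so fluorescent compounds give negative values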
The depositor's hits bear a star; . = not tested or not shown; ! = not confirmed by another sample.

SMILES	Scp-1 inhibitor	DNMT1 inh	LMPTP inh	SUMO1-SIM PPI	STEP block	GRK2 inh
CC1(C)C(=O)OC(C(=O)c2ccc(Cl)cc2)C(C)(C)C1=O (centres undefined)	-7	1	-2	-2	1	100*
Nc1c(C(=O)NC2CC2)sc2nc3c(c(-c4ccco4)c12)CC/C3=C/c1ccco1	84*	91*	71*	95*	15	2
O=C1C=C(Nc2ccccc2O)c2ccccc2C1=O	-5	1	5	10	5	0
CCCCn1nnnc1C(c1cccc2ccccc12)N1CCN(C/C=C/c2ccccc2)CC1 (centres undefined)	.	-15	7	3	-1	.
CC(=O)OCC1=C(C(=O)O)N2C(=O)C(NC(=O)COc3ccc(F)cc3)C2SC1 (centres undefined)	54*	25	0	23	4	.
O=C(O)CCCN1C(=O)/C(=C/C=C/c2ccco2)SC1=S	97*	87*	35	103*	54*	100*
O=C(Nc1ccc(Br)cc1)N1CCCC(O)C1 (centres undefined)	-6	-1	-1	-1	-5	56*
Cc1occc1C(=O)NNC(=S)Nc1ccccc1C(F)(F)F	-9	-1	-3	3	-2	0
COc1ccc(Cc2nnc(NC(=O)Cc3cccs3)s2)cc1OC	70*	75*	17	12	9	8
CS(=O)(=O)c1cc(C(=O)O)cc(NCc2ccccc2)c1Oc1ccccc1	.	5	-1	4	-3	.
CCOC(=O)N1CCN(C(C(=O)NC2CCCC2)C(C)C)CC1 (centres undefined)	.	.	1	0	.	.
CCCOc1ccc(C(=O)NC(=S)N2CCN(c3ncc4c(=O)c(C(=O)O)cn(CC)c4n3)CC2)cc1	.	6	70*	12	7	.
COc1ccccc1CN1CC(C(=O)NCCCCc2ccccn2)CCC1=O (centres undefined)	.	-1	-1	-4	0	.
CCc1cnc(Nc2nc(C(N)Cc3ccc(F)cc3)cs2)nc1 (centres undefined)	.	5	-1	-6	0	.
CC1=Nc2ccc(C)cc2/C1=C/c1c(N)n2oc(C)cc2nc1=O	-4	56*!	16	5	6	0
Cc1nc(C(F)(F)F)ccc1C(=O)N1CCC1(C)C(=O)NS(=O)(=O)c1ccc2ccccc2c1 (centres undefined)	.	8	-1	-1	-2	.
O=C(N/N=C/c1cc(Cl)cc([N+](=O)[O-])c1O)c1ccc2c(c1)OCO2	99*	3	60*	-21	99*	0
Cc1cc(NC(=O)c2ccccc2)nc2c1c(=O)oc1ccccc12	-15	1	2	52*	2	0
O=C1c2ccccc2C(=O)C12OC2c1cccc2ccccc12 (centres undefined)	-1	58*	15	39*	34	2
Cc1cc(NC(=O)CSc2nc3[nH]c(=O)cc(O)c3s2)ccc1Br	4	-3	1	7	3	.
CN1C=CC(=C[N+](=O)[O-])N(C)C1=O	.	-9	0	-23	-3	.
CC(=O)c1cn(C)c(=O)c2ccccc12	-23	0	-2	2	1	2
CN(C)c1ccc(/C=C/c2ccc3c4ccccc4ccc3[n+]2-c2ccccc2)cc1	6	40	98*	37	16	.
COc1ccccc1Cc1c(C(C)(C)C)nc2ccc(C)cn12	.	-5	-1	-1	-1	.
Cc1cc(C(C)(C)C)cc(C)c1Cn1c2[n+](c3ccc(C(F)(F)F)cc31)CCCCC2	66*	16	0	-19	0	0
C=Cc1ccc(Cn2c(C)c(C(=O)NCc3ccccc3C(F)(F)F)sc2=O)cc1	.	-7	2	-4	-3	.
O=C1CCN2C=Nc3cccc4ccc1c2c34	-10	76*	-5	2	-68	0
Cc1cc(C)cc(NC(=O)C2CCCN2C(=O)Oc2ccccc2)c1 (centres undefined)	-5	-4	0	1	-1	1
Nc1ccc(Nc2ccncc2)cc1	.	0	9	2	4	.
Cc1ccc(-c2[nH]c3cc(C(=O)NCCCn4ccnc4)ccc3c(=O)c2O)cc1	-14	-9	51*	-47	5	0
